Data as given in PubChem BioAssay.
Records with an inconclusive call do not appear.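 The calls were made as follows, unless noted: active = cell viability at or below a set limit in both duplicate runs, the limit being the all-compound median minus 4 SD (cut at about 23% in these data, passing the limit was not always enough); inconclusive = no clear call, values can overlap the other calls; inactive = the rest.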

Assays:
[1] = S. cerevisiae growth inhibition in permissive medium (OD615), pilot counter-assay for S. cerevisiae lifespan shortening project, permissive growth control (AID 705;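 active = growth inhibition above 25% in both replicates, a cutoff set 3 SD above the mean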); settings: OD615, 24 h, at 10 µM, stronger effect = higher value
Method in brief: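 Timing: 24 h exposure, 30 °C / Material: Saccharomyces cerevisiae strain carrying genetically modified DeaD replicative-lifespan system / Signal: OD at 615 nm / Compound: 10 µM single dose, 0.25% DMSO / Medium: SC raffinose/galactose permissive medium / Evaluation: reduction in yeast growth (OD615)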

[2] = S. cerevisiae growth inhibition in restrictive medium, OD615, pilot screen, restrictive growth control, yeast lifespan reduction project (AID 706;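 active = growth inhibition above a set limit, 3 SD over mean compound inhibition, in both replicates, cut at about 43% in these data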;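 also: modified DeaD lifespan yeast strain shifted to restrictive glucose medium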); settings: OD615, 48 h, at 10 µM, stronger effect = higher value
Method in brief: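 System: Engineered S. cerevisiae DeaD strain | Detection: OD615 | Buffer or medium: CSMM-D glucose medium | Doses: 10 µM compound, 0.25% DMSO | Timing: 4 h pre-growth plus 48 h compound exposure, 30 °C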

[3] = doxorubicin toxicity protection in MRP-1 cells – H69AR cells, CellTiter-Glo, duplicate, MRP-1 activator project, pilot screen (AID 807;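 active = viability increase at or above a cutoff of the median across tested compounds plus 3 SD, cut at about 8.5% in these data, passing the limit was not always enough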;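 also: compound pretreatment 18-22 h then 72 h combined with doxorubicin; 0% = doxorubicin alone and 100% = vehicle without doxorubicin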); settings: H69AR viability with doxorubicin, CellTiter-Glo luminescence; at 10 µM; stronger effect = higher value
[4] = viability of HCT116 without oncogenic beta-catenin – human colon tumor cells, pilot screen (AID 823); settings: HCT116 beta-catenin knockout viability, CellTiter-Glo, 60 h; at 10 µM; stronger effect = lower value;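 also: 0% = wells killed by 20 µM Hyamine and 100% = untreated DMSO cell wells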
[5] = viability of PTEN-null HCT116 cells – cell-based, HCT116 clonal line, CellTiter-Glo, pilot screen (AID 824;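 active = viability at or below 27.92% in each of two runs, the all-compound median minus 4 SD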;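 also: 0% = 20 µM Hyamine control and 100% = vehicle cell control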); settings: HCT116 PTEN-deleted viability, 60 h, at 10 µM, stronger effect = lower value
[6] = RAM pathway blockade in budding yeast – dse1pr::URA3 reporter, 5-FOA selection, pilot screen (AID 869;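 active = inhibition over a set limit, the all-compound mean plus 3 SD, in both replicate runs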;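 also: 0% = DMSO wells with no growth and 100% = 10 µM 1-NA-PP1 with full growth; RAM network block rescues cells from 5-FOA so hits raise OD615 growth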); settings: S. cerevisiae dse1pr::URA3 5-FOA growth, OD615, 2 d; at 10 µM; stronger effect = higher value; strain carries analog-sensitive mutant Cbk1 kinase
[7] = RAM signaling pathway blockade in yeast – S. cerevisiae, Pdr1DBD-CYC8 efflux-inhibited sensitized strain, primary screen (AID 1298;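 active = RAM network inhibition above 8.4% in each of two replicates, 3 SD over the compound average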;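 also: 0% = DMSO untreated cells without growth and 100% = 10 µM 1-NA-PP1 full growth; higher means more yeast growth rescued from 5-FOA killing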); settings: S. cerevisiae cbk1-as DSE1-URA3 strain, 5-FOA growth OD615, 2 d; at 50 µM; stronger effect = higher value

CCC(=O)N1CCc2cc(Br)cc(S(=O)(=O)N3CCN(C(=O)c4ccco4)CC3)c21
inactive: growth inhibition [1] -4.72% | growth inhibition [2] -21.7% | viability increase [3] -1.56% | viability [4] 91.6% | viability [5] 95.4% | inhibition [6] 2.48% | RAM network inhibition [7] 1.88%

COc1ccc(C2C(C(=O)Nc3cccc(C)n3)c3ccccc3C(=O)N2C)cc1OC (configuration not stated)
inactive: growth inhibition [1] 5.62% | growth inhibition [2] 5.49% | viability increase [3] -1.04% | viability [4] 103% | viability [5] 99.6% | inhibition [6] -0.04% | RAM network inhibition [7] 3.5%

O=C(O)C1(P(=O)(c2ccccc2)c2ccccc2)CCC1
inactive: growth inhibition [1] -13.9% | growth inhibition [2] -5.79% | viability increase [3] -0.11% | viability [4] 99.6% | viability [5] 99.3% | inhibition [6] 1.34% | RAM network inhibition [7] 3.04%

CCOC(=O)C1CCCN(c2cc(=O)n(-c3ccccc3Cl)c(=O)[nH]2)C1 (configuration not stated)
inactive: growth inhibition [1] -3.86% | growth inhibition [2] -18.9% | viability increase [3] -1.99% | viability [4] 89.7% | viability [5] 94.5% | inhibition [6] 1.53% | RAM network inhibition [7] 0.31%

Cc1cccc(NC(=O)CC2SC(=NC3CCCCC3)NC2=O)c1 (configuration not stated)
inactive: growth inhibition [1] -5.5% | growth inhibition [2] -21.6% | viability increase [3] 0.92% | viability [4] 99.2% | viability [5] 94.9% | inhibition [6] 0.415% | RAM network inhibition [7] 4.77%

CC(=O)c1c(C)[nH]c(C(=O)Nc2cc(C)ccc2C)c1C
inactive: growth inhibition [1] 8.06% | growth inhibition [2] -8.57% | viability increase [3] -1.16% | viability [4] 98.5% | viability [5] 96.6% | inhibition [6] 2.14% | RAM network inhibition [7] 1.74%

COc1ccc(-c2noc(Cc3cccs3)n2)cc1
inactive: growth inhibition [1] 0.04% | growth inhibition [2] 3.45% | viability increase [3] -2.47% | viability [4] 102% | viability [5] 93.3% | inhibition [6] 2.76% | RAM network inhibition [7] 4.89%

Cc1ccc(S(=O)(=O)NCC(=O)N2CCC(C)CC2)cc1
inactive: growth inhibition [1] -17.5% | growth inhibition [2] -28.3% | viability increase [3] 0.72% | viability [4] 104% | viability [5] 107% | inhibition [6] 0.475% | RAM network inhibition [7] 4.08%

CCOc1ccc(Nc2ncnc3c2cnn3-c2ccccc2)cc1
inactive: growth inhibition [1] -3.8% | growth inhibition [2] 3.48% | viability increase [3] 2.06% | viability [4] 106% | viability [5] 108% | inhibition [6] 1.29% | RAM network inhibition [7] 2.91%

O=C(CNC(=O)c1ccccc1F)NC1CC1
inactive: growth inhibition [1] -8.56% | growth inhibition [2] -2.84% | viability increase [3] -2.87% | viability [4] 99.3% | viability [5] 96.4% | inhibition [6] 0.76% | RAM network inhibition [7] 6.17%

CCCOc1ccc(N2CC(C(=O)Nc3ccccc3OC)CC2=O)cc1 (configuration not stated)
inactive: growth inhibition [1] -15.6% | growth inhibition [2] -6.16% | viability increase [3] 0.54% | viability [4] 105% | viability [5] 93.7% | inhibition [6] 0.11% | RAM network inhibition [7] 2.24%

NS(=O)(=O)c1ccc(CNC(=O)NC2(c3ccccc3)CC2)cc1
inactive: growth inhibition [1] -14.6% | growth inhibition [2] -6.6% | viability increase [3] -2.9% | viability [4] 102% | viability [5] 87.2% | inhibition [6] 1.08% | RAM network inhibition [7] 3.05%

CC(C)NS(=O)(=O)c1ccc2c(c1)oc(=O)n2C
inactive: growth inhibition [1] -2.26% | growth inhibition [2] 2.4% | viability increase [3] -0.75% | viability [4] 106% | viability [5] 98.7% | inhibition [6] -0.14% | RAM network inhibition [7] 0.91%

CC1CCN(CC(O)COc2ccc(F)cc2)CC1 (configuration not stated)
inactive: growth inhibition [1] -19.2% | growth inhibition [2] -16.5% | viability increase [3] -0.7% | viability [4] 96.4% | viability [5] 99.5% | inhibition [6] 0.515% | RAM network inhibition [7] 2.56%

O=C(NCc1ccco1)C1CCN(S(=O)(=O)c2cccc3cccnc23)CC1
inactive: growth inhibition [1] 5.31% | growth inhibition [2] 5.93% | viability increase [3] -2.72% | viability [4] 99.4% | viability [5] 93.8% | inhibition [6] 2.12% | RAM network inhibition [7] 2.63%

O=C(CSc1nc2ccccc2c(=O)n1-c1ccccc1)N1CCN(CCO)CC1
inactive: growth inhibition [1] -8.67% | growth inhibition [2] -3.58% | viability increase [3] -2.9% | viability [4] 99.5% | viability [5] 98.6% | inhibition [6] 0.595% | RAM network inhibition [7] 1.04%

O=c1sc(N2CCN(c3ccccc3F)CC2)nc2ccsc12
inactive: growth inhibition [1] -7.07% | growth inhibition [2] -8.01% | viability increase [3] -1.94% | viability [4] 85.3% | viability [5] 81.9% | inhibition [6] 3.63% | RAM network inhibition [7] 7.46%

COc1ccc(N(CC(=O)N2CC=C(c3ccccc3)CC2)S(=O)(=O)c2c(C)noc2C)cc1
inactive: growth inhibition [1] -3.14% | growth inhibition [2] 1.52% | viability increase [3] -4.79% | viability [4] 98.1% | viability [5] 97.2% | inhibition [6] 1.41% | RAM network inhibition [7] 2.09%

Nc1ccccc1SCc1cn2cccnc2n1
inactive: growth inhibition [1] 1.29% | growth inhibition [2] 12% | viability increase [3] -2.43% | viability [4] 109% | viability [5] 98% | inhibition [6] 2.13% | RAM network inhibition [7] 3.55%

O=C(Cn1cc2c(n1)CCCC2)N1CCOCC1
inactive: growth inhibition [1] -13.2% | growth inhibition [2] -4.99% | viability increase [3] -0.03% | viability [4] 99.4% | viability [5] 108% | inhibition [6] 0.095% | RAM network inhibition [7] 6.94%

COC(=O)c1ccc(C2C(C(C)=O)=C(C)Nc3ncnn32)cc1 (configuration not stated)
inactive: growth inhibition [1] -8.45% | growth inhibition [2] 9.82% | viability increase [3] -1.07% | viability [4] 108% | viability [5] 98.7% | inhibition [6] 1.9% | RAM network inhibition [7] 2.09%

CCCn1c(=S)[nH]c2cc(C(=O)NCC3CCCO3)ccc2c1=O (configuration not stated)
inactive: growth inhibition [1] -1.52% | growth inhibition [2] 7.49% | viability increase [3] 0.21% | viability [4] 104% | viability [5] 86.5% | inhibition [6] 1.96% | RAM network inhibition [7] 2.81%

O=C1c2ccccc2C(O)N1Cc1ccco1 (configuration not stated)
inactive: growth inhibition [1] 5.97% | growth inhibition [2] -0.555% | viability increase [3] -2.36% | viability [4] 93.6% | viability [5] 94.6% | inhibition [6] 0.695% | RAM network inhibition [7] 0.68%

CC1CCN(CCCn2c(=S)[nH]c3ccccc3c2=O)CC1
inactive: growth inhibition [1] 1.02% | growth inhibition [2] 10.3% | viability increase [3] -2.18% | viability [4] 91.3% | viability [5] 93.7% | inhibition [6] 1.1% | RAM network inhibition [7] 0.66%

O=C(Nc1ccc2c(c1)OCO2)c1cc(C2CC2)on1
inactive: growth inhibition [1] -12.5% | growth inhibition [2] -18% | viability increase [3] -3.41% | viability [4] 84.9% | viability [5] 88.8% | inhibition [6] 1% | RAM network inhibition [7] 3.09%

CCN(CC)S(=O)(=O)c1cc(C(=O)Nc2ccc(Cl)cn2)ccc1C
inactive: growth inhibition [1] -5.56% | growth inhibition [2] -11.5% | viability increase [3] 2.78% | viability [4] 52.9% | viability [5] 74.2% | inhibition [6] 1.1% | RAM network inhibition [7] -0.26%

CCOCCCNC(=O)C(NC(=O)c1cnccn1)c1ccc(OC)cc1 (configuration not stated)
inactive: growth inhibition [1] -8.29% | growth inhibition [2] -6.63% | viability increase [3] 1.76% | viability [4] 102% | viability [5] 95.7% | inhibition [6] 1.81% | RAM network inhibition [7] 2.15%

CC(=O)Nc1ccc(C(=O)c2ccccc2)cc1
inactive: growth inhibition [1] 8.43% | growth inhibition [2] 6.52% | viability increase [3] -1.14% | viability [4] 95.4% | viability [5] 92.5% | inhibition [6] 0.97% | RAM network inhibition [7] 0.62%

COc1cccc2c1N1C(=O)c3c(C(=O)O)cccc3C1CC2(C)C (configuration not stated)
inactive: growth inhibition [1] -15.2% | growth inhibition [2] -18.1% | viability increase [3] -2.18% | viability [4] 108% | viability [5] 98.9% | inhibition [6] 4.54% | RAM network inhibition [7] 2.74%

COc1ccc(CCNc2nc(=O)[nH]nc2C)cc1OC
inactive: growth inhibition [1] -14.6% | growth inhibition [2] -16.5% | viability increase [3] -1.65% | viability [4] 96% | viability [5] 96.5% | inhibition [6] 2.62% | RAM network inhibition [7] 0.16%

COc1ccccc1CNC(=O)C1COc2ccccc2O1 (configuration not stated)
inactive: growth inhibition [1] -13.9% | growth inhibition [2] -2.38% | viability increase [3] 0.65% | viability [4] 98.8% | viability [5] 88.5% | inhibition [6] 2.73% | RAM network inhibition [7] 2.77%

COc1ccc(S(=O)(=O)Cc2ccc(C(=O)NC3CCCC3)o2)cc1
inactive: growth inhibition [1] -0.76% | growth inhibition [2] -12% | viability increase [3] -1.65% | viability [4] 108% | viability [5] 96.3% | inhibition [6] 1.19% | RAM network inhibition [7] 2.65%

COc1ccccc1N1C(=O)C2CC=CC(C)C2C1=O (configuration not stated)
inactive: growth inhibition [1] -0.615% | growth inhibition [2] 2.32% | viability increase [3] -0.91% | viability [4] 89.4% | viability [5] 94% | inhibition [6] 0.52% | RAM network inhibition [7] 2.25%

Cc1ccc2nc(NC(=O)C3CCN(S(=O)(=O)c4ccc5c(c4)oc(=O)n5C)CC3)sc2c1
inactive: growth inhibition [1] -5.8% | growth inhibition [2] -24.5% | viability increase [3] 1.75% | viability [4] 82.2% | viability [5] 88.9% | inhibition [6] 1.54% | RAM network inhibition [7] 9.3%

c1ccc(C2NCCn3cccc32)cc1 (configuration not stated)
inactive: growth inhibition [1] -8.84% | growth inhibition [2] -13.7% | viability increase [3] -2.82% | viability [4] 99% | viability [5] 98% | inhibition [6] 0.21% | RAM network inhibition [7] 2.74%

CCOC(=O)c1cccc(NC(=O)Cn2cc3c(n2)CCC(C)C3)c1 (configuration not stated)
inactive: growth inhibition [1] 4.72% | growth inhibition [2] 17.6% | viability increase [3] -0.48% | viability [4] 101% | viability [5] 92.3% | inhibition [6] 1.12% | RAM network inhibition [7] 0.81%
